Assay [1] has as its system SGBS. In words: Upregulation of ADIPOQ gene expression in human preadipocyte derived from Simpson-Golabi-Behmel syndrome (SGBS) patient at 2 uM measured for 12 days by qRT-PCR analysis. It counts as functional, cell-based. The gist of the method: (§1)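 SGBS cells were differentiated with serum-free induction medium containing 25 μM test agent, 2 μM rosiglitazone or 0.1% DMSO from day 0. IBMX and dexamethasone were removed on day 4 and medium was renewed on day 8. RNA was taken on days 0, 4, 8 and 12 for qPCR, normalized to TBP and to day 0. At least three biological replicates in duplicate, two-way ANOVA with Bonferroni.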
In general terms: In qPCR the cycle at which signal appears reflects the starting amount.

In assay [2] the test system is SGBS. In words: Induction of adipocyte differentiation in human preadipocyte derived from Simpson-Golabi-Behmel syndrome (SGBS) patient assessed as lipid accumulation at 2 uM measured for 12 days by Oil red O staining based microscopic analysis. Type of assay: functional, cell-based. The gist of the method: (§2)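 Differentiation of SGBS preadipocytes was started in serum-free medium with transferrin, insulin, T3, hydrocortisol, IBMX and dexamethasone, plus 25 μM test agent, 2 μM rosiglitazone or 0.1% DMSO. On day 4 medium was switched to lack IBMX and dexamethasone, and it was renewed on day 8. Cells were fixed with 4% PFA and stained with 0.3% Oil Red O on days 0, 4, 8 and 12, then photographed.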

For assay [3], the system named is SGBS. Description: Upregulation of ACSL1 gene expression in human preadipocyte derived from Simpson-Golabi-Behmel syndrome (SGBS) patient at 2 uM measured for 12 days by qRT-PCR analysis. Type of assay: functional, cell-based. The gist of the method:
as §1

For assay [4], the system named is SGBS. In words: Upregulation of ANGPTL4 gene expression in human preadipocyte derived from Simpson-Golabi-Behmel syndrome (SGBS) patient at 2 uM measured for 12 days by qRT-PCR analysis. Type of assay: functional, cell-based. The gist of the method:
as §1

The test system of assay [5] is SGBS. In words: Upregulation of PPARgamma gene expression in human preadipocyte derived from Simpson-Golabi-Behmel syndrome (SGBS) patient at 2 uM measured for 12 days by qRT-PCR analysis. Type of assay: functional, cell-based. Summed up: as §1
The target of assay [6] is T1, Peroxisome proliferator-activated receptor alpha (Mus musculus) (UniProt P23204).
T1 sequence (whole entry): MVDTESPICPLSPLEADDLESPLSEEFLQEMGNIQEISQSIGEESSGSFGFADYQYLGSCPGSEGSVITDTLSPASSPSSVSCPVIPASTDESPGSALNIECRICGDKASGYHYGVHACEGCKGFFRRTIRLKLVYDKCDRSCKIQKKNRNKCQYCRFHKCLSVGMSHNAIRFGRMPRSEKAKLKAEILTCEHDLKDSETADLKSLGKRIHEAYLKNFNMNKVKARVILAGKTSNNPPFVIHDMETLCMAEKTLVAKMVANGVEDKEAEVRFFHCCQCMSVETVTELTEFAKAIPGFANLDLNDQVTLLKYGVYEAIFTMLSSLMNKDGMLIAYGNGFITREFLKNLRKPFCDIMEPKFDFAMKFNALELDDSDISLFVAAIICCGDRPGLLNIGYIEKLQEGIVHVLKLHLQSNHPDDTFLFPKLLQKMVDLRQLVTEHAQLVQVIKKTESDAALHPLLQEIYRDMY
In words: Agonist activity at PPARalpha in C57BL/6N mouse primary hepatocytes assessed as activation of PPARalpha mRNA expression at 1 uM measured after 18 hrs by qRT-PCR analysis. Type of assay: cell-based. The gist of the method:
(§3)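 Treatment for 18 h at 50 μM (or 1 μM for the 1 μM agents), DMSO vehicle. Harvested for qPCR. mRNA normalized to TBP by the comparative threshold method, expressed relative to DMSO control. Two biological replicates run in duplicate, mean ± SEM. Primary hepatocytes came from male C57BL/6N mice aged 7–8 weeks, isolated by portal-vein perfusion and digestion, seeded on collagen I and used on day 2. HuH-7 cells were kept in DMEM with 10% FBS and ITS.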

Assay [7] has as its system SGBS. Description: Upregulation of PLIN1 gene expression in human preadipocyte derived from Simpson-Golabi-Behmel syndrome (SGBS) patient at 2 uM measured for 12 days by qRT-PCR analysis. It counts as functional, cell-based. Summed up: as §1
In assay [8] the test system is SGBS. Description: Upregulation of CD36 gene expression in human preadipocyte derived from Simpson-Golabi-Behmel syndrome (SGBS) patient at 2 uM measured for 12 days by qRT-PCR analysis. Type of assay: functional, cell-based. The gist of the method: as §1
For assay [9], the target named is T1, Peroxisome proliferator-activated receptor alpha (Mus musculus). Description: Agonist activity at PPARalpha in C57BL/6N mouse primary hepatocytes assessed as activation of Scd1 mRNA expression at 1 uM measured after 18 hrs by qRT-PCR analysis. Type of assay: cell-based. The gist of the method: as §3
The target is the same in assay [10]. In words: Agonist activity at PPARalpha in C57BL/6N mouse primary hepatocytes assessed as activation of Srebf1 mRNA expression at 1 uM measured after 18 hrs by qRT-PCR analysis. Type of assay: cell-based. Summed up:
as §3

In assay [11] the test system is SGBS. Description: Upregulation of FABP4 gene expression in human preadipocyte derived from Simpson-Golabi-Behmel syndrome (SGBS) patient at 2 uM measured for 12 days by qRT-PCR analysis. It counts as functional, cell-based. Summed up:
as §1

Assay [12] concerns SGBS. In words: Upregulation of CEBPA gene expression in human preadipocyte derived from Simpson-Golabi-Behmel syndrome (SGBS) patient at 2 uM measured for 12 days by qRT-PCR analysis. Type of assay: functional, cell-based. The gist of the method: as §1
In assay [13] the target is T2, Peroxisome proliferator-activated receptor alpha (Homo sapiens) (UniProt Q07869).
T2 sequence (whole entry): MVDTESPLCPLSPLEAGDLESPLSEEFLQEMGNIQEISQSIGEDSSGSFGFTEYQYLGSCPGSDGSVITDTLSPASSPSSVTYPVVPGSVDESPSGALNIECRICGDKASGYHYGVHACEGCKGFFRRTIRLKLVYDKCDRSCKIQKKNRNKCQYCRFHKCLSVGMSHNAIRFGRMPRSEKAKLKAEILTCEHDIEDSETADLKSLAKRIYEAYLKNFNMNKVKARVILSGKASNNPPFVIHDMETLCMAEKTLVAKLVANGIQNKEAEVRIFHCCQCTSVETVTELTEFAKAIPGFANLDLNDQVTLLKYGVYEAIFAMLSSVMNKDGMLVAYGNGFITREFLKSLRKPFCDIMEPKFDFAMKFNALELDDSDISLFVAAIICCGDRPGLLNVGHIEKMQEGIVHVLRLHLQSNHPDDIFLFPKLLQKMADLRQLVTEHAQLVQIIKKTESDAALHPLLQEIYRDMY
Description: Agonist activity at PPARalpha in human Huh7 cells assessed as activation of CPT1A mRNA expression at 1 uM measured after 18 hrs by qRT-PCR analysis. Type of assay: cell-based. The gist of the method: as §3

Assay [14] addresses T2, Peroxisome proliferator-activated receptor alpha (Homo sapiens). In words: Agonist activity at PPARalpha in human Huh7 cells assessed as PPARA mRNA expression at 1 uM measured after 18 hrs by qRT-PCR analysis. Type of assay: cell-based. The gist of the method: as §3
For assay [15] the target is unchanged. In words: Agonist activity at PPARalpha in human Huh7 cells assessed as SREBF1 mRNA expression at 1 uM measured after 18 hrs by qRT-PCR analysis. It counts as cell-based. The gist of the method: as §3
The target is the same in assay [16]. In words: Agonist activity at PPARalpha in human Huh7 cells assessed as SCD1 mRNA expression at 1 uM measured after 18 hrs by qRT-PCR analysis. It counts as cell-based. Summed up: as §3
For assay [17], the target named is T1, Peroxisome proliferator-activated receptor alpha (Mus musculus). Description: Agonist activity at PPARalpha in C57BL/6N mouse primary hepatocytes assessed as activation of Cpt1a mRNA expression at 1 uM measured after 18 hrs by qRT-PCR analysis. Type of assay: cell-based. The gist of the method: as §3
The subject of assay [18] is SGBS. In words: Upregulation of PLIN1 gene expression in human preadipocyte derived from Simpson-Golabi-Behmel syndrome (SGBS) patient at 25 uM measured for 12 days by qRT-PCR analysis. Type of assay: functional, cell-based. The gist of the method: as §1
Assay [19] deals with SGBS. In words: Upregulation of ADIPOQ gene expression in human preadipocyte derived from Simpson-Golabi-Behmel syndrome (SGBS) patient at 25 uM measured for 12 days by qRT-PCR analysis. Type of assay: functional, cell-based. The gist of the method: as §1
For assay [20], the system named is SGBS. In words: Upregulation of ANGPTL4 gene expression in human preadipocyte derived from Simpson-Golabi-Behmel syndrome (SGBS) patient at 25 uM measured for 12 days by qRT-PCR analysis. It counts as functional, cell-based. Summed up: as §1
Assay [21] addresses T1, Peroxisome proliferator-activated receptor alpha (Mus musculus). Description: Agonist activity at PPARalpha in C57BL/6N mouse primary hepatocytes assessed as SCD1 mRNA expression at 50 uM measured after 18 hrs by qRT-PCR analysis. Type of assay: cell-based. Summed up: as §3
For assay [22] the target is unchanged. In words: Agonist activity at PPARalpha in C57BL/6N mouse primary hepatocytes assessed as PPARA mRNA expression at 50 uM measured after 18 hrs by qRT-PCR analysis. It counts as cell-based. The gist of the method: as §3
Assay [23] deals with SGBS. Description: Upregulation of CEBPA gene expression in human preadipocyte derived from Simpson-Golabi-Behmel syndrome (SGBS) patient at 25 uM measured for 12 days by qRT-PCR analysis. It counts as functional, cell-based. Summed up: as §1
Assay [24] has as its target T2, Peroxisome proliferator-activated receptor alpha (Homo sapiens). In words: Agonist activity at PPARalpha in human Huh7 cells assessed as PPARA mRNA expression at 50 uM measured after 18 hrs by qRT-PCR analysis. Type of assay: cell-based. Summed up: as §3
Assay [25] deals with SGBS. Description: Induction of adipocyte differentiation in human preadipocyte derived from Simpson-Golabi-Behmel syndrome (SGBS) patient assessed as lipid accumulation at 25 uM measured for 12 days by Oil red O staining based microscopic analysis. Type of assay: functional, cell-based. The gist of the method:
as §2

For assay [26], the target named is T1, Peroxisome proliferator-activated receptor alpha (Mus musculus). In words: Agonist activity at PPARalpha in C57BL/6N mouse primary hepatocytes assessed as SREBF1 mRNA expression at 50 uM measured after 18 hrs by qRT-PCR analysis. Type of assay: cell-based. The gist of the method: as §3
In assay [27] the target is T2, Peroxisome proliferator-activated receptor alpha (Homo sapiens). Description: Agonist activity at PPARalpha in human Huh7 cells assessed as SREBF1 mRNA expression at 50 uM measured after 18 hrs by qRT-PCR analysis. Type of assay: cell-based. The gist of the method: as §3
For assay [28], the system named is SGBS. In words: Upregulation of FABP4 gene expression in human preadipocyte derived from Simpson-Golabi-Behmel syndrome (SGBS) patient at 25 uM measured for 12 days by qRT-PCR analysis. It counts as functional, cell-based. The gist of the method: as §1
In assay [29] the test system is SGBS. In words: Upregulation of ACSL1 gene expression in human preadipocyte derived from Simpson-Golabi-Behmel syndrome (SGBS) patient at 25 uM measured for 12 days by qRT-PCR analysis. Type of assay: functional, cell-based. The gist of the method:
as §1

The target of assay [30] is T2, Peroxisome proliferator-activated receptor alpha (Homo sapiens). Description: Agonist activity at PPARalpha in human Huh7 cells assessed as SCD1 mRNA expression at 50 uM measured after 18 hrs by qRT-PCR analysis. Type of assay: cell-based. The gist of the method:
as §3

The test system of assay [31] is SGBS. Description: Upregulation of CD36 gene expression in human preadipocyte derived from Simpson-Golabi-Behmel syndrome (SGBS) patient at 25 uM measured for 12 days by qRT-PCR analysis. Type of assay: functional, cell-based. The gist of the method: as §1
The subject of assay [32] is SGBS. In words: Upregulation of PPARgamma gene expression in human preadipocyte derived from Simpson-Golabi-Behmel syndrome (SGBS) patient at 25 uM measured for 12 days by qRT-PCR analysis. It counts as functional, cell-based. The gist of the method:
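SGBS cells grown 4 days in biotin/D-pantothenate medium, then differentiated without FBS (apo-transferrin, insulin, T3, hydrocortisol, IBMX, dexamethasone) with 25 μM compound or 0.1 % DMSO added from day 0. After 4 days, switched to maintenance medium without IBMX/dexamethasone, renewed day 8. qPCR on days 0, 4, 8, 12, normalized to TBP (comparative threshold) and to day 0. Minimum three biological replicates in duplicate, mean ± SEM.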

The source made the active and inactive calls.

Take `CN(CCOc1ccc(CC2SC(=O)NC2=O)cc1)c1ccccn1` (centres undefined): the outcome (in the assay with SGBS [1]; in the assay on SGBS [2]; in the assay on SGBS [3]; in the assay on SGBS [4]; with SGBS [5]; in assay [6]) was Active. Further, the outcome in the assay on SGBS [7], in the assay with SGBS [8], with SGBS [11] and with SGBS [12] was Active. Also, the outcome in assay [9] and in assay [10] was inactive.

For the molecule `CC(C)(Sc1ccc(CCN(CCCCC2CCCCC2)C(=O)NC2CCCCC2)cc1)C(=O)O`, the outcome in assay [13], in assay [9], in assay [10] and in assay [17] was Active. Also, the result in [14], in assay [15] and in [16] was inactive.

Regarding `CCCCCCCC(=O)/C=C/CCCCCC(=O)O`, the outcome (in the assay with SGBS [18]; in the assay with SGBS [19]; in the assay with SGBS [20]; in assay [22]; in the assay with SGBS [23]; with SGBS [25]) was Active. Further, the outcome in the assay with SGBS [28], in the assay on SGBS [29], in the assay with SGBS [31] and in the assay on SGBS [32] was Active. Besides, the result in [21], in assay [24], in [26], in [27] and in [30] was inactive.

(Values after ChEMBL document CHEMBL4393735, “Molecular modelling, synthesis, and biological evaluations of a 3,5-disubstituted isoxazole fatty acid analogue as a PPARα-selective agonist” (Bioorg Med Chem, 2019).)
